In series [1] the test system is Rattus norvegicus. As to the kind of experiment: Compound was tested for anticonvulsant activity after Oral Administration into Rats by using MES screen test after 4h,dose 12.5 mg/kg; number of rats out of four which were protected. It counts as functional. The essentials:
(§1)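 Rats received the compound orally. […] Rats were tested in the MES screen at 0.25, 0.5, 1, 2 and 4 h. Each value is the number of rats protected out of 4. The test followed NINDS procedures.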

The subject of series [2] is Mus musculus. As to the kind of experiment: Toxicity after intraperitoneal injection into mice by using toxicity screen test after 0.5 hr. It counts as organism-based. Particulars: in vivo, ip. The essentials: (§2)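 Mice injected intraperitoneally at 30, 100 and 300 mg/kg and examined 0.5 and 4 h afterwards. Each entry is the minimum dose giving activity (MES protection, scPTZ protection, or rotorod failure for neurotoxicity) in half or more of the mice. Activity is called absent if nothing occurs at 300 mg/kg.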

Series [3] concerns Mus musculus. The experiment in a line: Compound was tested for toxicity after intraperitoneal injection into mice by using toxicity screen test after 4 hr. The class given is organism-based. Particulars: in vivo, ip. Put shortly:
as §2

In series [4] the test system is Rattus norvegicus. The experiment in a line: Compound was tested for anticonvulsant activity after Oral Administration into Rats by using MES screen test after 2h,dose 12.5 mg/kg; number of rats out of four which were protected. It counts as functional. The essentials:
as §1

Series [5] is described as follows: Compound was tested for toxicity after oral administration in rat by using neurotoxicity screen test after 0.25-24 hr. It counts as organism-based. Particulars: in vivo. The essentials: (§3)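 Rat neurotoxicity after oral dosing, observed at 0.25, 0.5, 1, 2, 4, 6, 8 and 24 h (8 h omitted for one compound).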
For series [6], the system named is Mus musculus. The experiment in a line: Anticonvulsant activity after intraperitoneal injection into mice by using MES screen test after 0.5 hr. It counts as functional.
The test system of series [7] is Rattus norvegicus. As to the kind of experiment: Compound was tested for anticonvulsant activity after Oral Administration into Rats by using MES screen test after 1h,dose 12.5 mg/kg; number of rats out of four which were protected. The class given is functional. The essentials: as §1
The test system of series [8] is Rattus norvegicus. As to the kind of experiment: Compound was tested for anticonvulsant activity after Oral Administration into rat by using MES screen test after 1 hr. It counts as functional. The essentials:
(§4)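 Rats dosed orally, typically at 50 mg/kg first, then mostly 12.5 mg/kg (some compounds at 30 mg/kg), and tested by maximal electroshock. Four rats per compound, scored at 0.25, 0.5, 1, 2 and 4 h as the number of rats protected out of 4.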

Series [9] has as its system Mus musculus. As to the kind of experiment: Anticonvulsant activity after intraperitoneal injection into mice measured in a maximal electroshock scree (MES) screen. The class given is functional. (In the maximal electroshock model the usual endpoint is tonic extension of the hind limbs.)
For series [10], the system named is Rattus norvegicus. As to the kind of experiment: Anticonvulsant activity after oral administration into rats. The class given is functional. More on the design: concentration or dose not given beside the values.
Series [11] deals with Rattus norvegicus. The experiment in a line: Compound was tested for anticonvulsant activity after Oral Administration into Rats by using MES screen test after 0.25h,dose 12.5 mg/kg; No activity was demonstarted. The class given is functional, organism-based. Also on record: dose 12.5 mg/kg. The essentials:
as §1

The nature of series [12]: Protection index = TD50/ED50 (MES). The class given is ADME, organism-based. As to conditions: rat, in vivo; read-out: PI.
Series [13] has as its system Rattus norvegicus. As to the kind of experiment: Compound was tested for anticonvulsant activity after Oral Administration into Rats by using MES screen test after 2h,dose 30 mg/kg; number of rats out of four which were protected. The class given is functional. Put shortly: as §1
For series [14], the system named is Rattus norvegicus. The experiment in a line: Compound was tested for anticonvulsant activity after Oral Administration into Rats by using MES screen test after 1h,dose 30 mg/kg; number of rats out of four which were protected. The class given is functional. The essentials:
as §1

Series [15] concerns Rattus norvegicus. The experiment in a line: Compound was tested for anticonvulsant activity after Oral Administration into Rats by using MES screen test after 0.5h,dose 30 mg/kg; number of rats out of four which were protected. The class given is functional. Put shortly: as §1
The test system of series [16] is Mus musculus. As to the kind of experiment: Anticonvulsant activity after intraperitoneal injection into mice by using scPTZ screen after 0.5 hr. The class given is functional.
Series [17] relates to Rattus norvegicus. As to the kind of experiment: Compound was tested for anticonvulsant activity after Oral Administration into Rats by using MES screen test after 4h,dose 30 mg/kg; number of rats out of four which were protected. It counts as functional. Put shortly:
as §1

Series [18] concerns Rattus norvegicus. As to the kind of experiment: Compound was tested for anticonvulsant activity after Oral Administration into Rats by using MES screen test after 0.25h,dose 30 mg/kg; No activity was demonstarted. It counts as functional, organism-based. Also on record: dose 30 mg/kg. The essentials: as §1
Series [19] relates to Rattus norvegicus. As to the kind of experiment: Compound was tested for anticonvulsant activity after Oral Administration into Rats by using MES screen test after 0.5h,dose 50 mg/kg; number of rats out of four which were protected. The class given is functional. Put shortly: as §1
Series [20] relates to Rattus norvegicus. As to the kind of experiment: Compound was tested for anticonvulsant activity after Oral Administration into Rats by using MES screen test after 4h,dose 50 mg/kg; number of rats out of four which were protected. The class given is functional. Put shortly: as §1
In series [21] the test system is Rattus norvegicus. The experiment in a line: Compound was tested for anticonvulsant activity after Oral Administration into Rats by using MES screen test after 1 hr, dose 50 mg/kg; number of rats out of four which were protected. It counts as functional. Put shortly:
as §1

Series [22] relates to Rattus norvegicus. As to the kind of experiment: Compound was tested for anticonvulsant activity after Oral Administration into Rats by using MES screen test after 0.25h,dose 50 mg/kg; number of rats out of four which were protected. The class given is functional. The essentials: as §1
The subject of series [23] is Rattus norvegicus. As to the kind of experiment: Compound was tested for anticonvulsant activity after Oral Administration into Rats by using MES screen test after 2h,dose 50 mg/kg; number of rats out of four which were protected. The class given is functional. The essentials:
as §1

In series [24] the test system is Rattus norvegicus. The experiment in a line: Compound was tested for anticonvulsant activity after Oral Administration into Rats by using MES screen test after 0.5h,dose 50 mg/kg; No activity was demonstarted. It counts as functional, organism-based. Also on record: dose 50 mg/kg. The essentials: as §1
Series [25] in a line: Partition coefficient (logP). It counts as physicochemical. Particulars: octanol/water. The essentials:
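Partition between 1-octanol and buffer at pH 7.4, with solutions prepared in 1-octanol before buffer is added. Quantified by UV, using λmax and ε values measured in 1-octanol.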

In series [26] the test system is Rattus norvegicus. As to the kind of experiment: Compound was tested for anticonvulsant activity after Oral Administration into Rats by using MES screen test after 0.25h,dose 50 mg/kg; No activity was demonstarted. The class given is functional, organism-based. More on the design: dose 50 mg/kg. The essentials:
as §1

For series [27], the system named is Rattus norvegicus. As to the kind of experiment: Compound was tested for anticonvulsant activity after Oral Administration into Rats by using MES screen test after 1h,dose 50 mg/kg; No activity was demonstarted. It counts as functional, organism-based. Also on record: dose 50 mg/kg. Put shortly:
as §1

Series [28] can be described thus: Compound was tested for toxicity after intraperitoneal injection into mice by using neurotoxicity screen test after 1 hr. It counts as organism-based. Particulars: mouse, in vivo, ip. The essentials:
(§5)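 Quantitative intraperitoneal mouse testing in the MES, scPTZ or rotorod neurotoxicity screens at the peak time given for each compound (0.25–2 h). ED50 or TD50 reported in mg/kg with 95% CI and slope (SE).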

In series [29] the test system is Rattus norvegicus. The experiment in a line: Compound was tested for anticonvulsant activity after Oral Administration into rat by using MES screen test after 4 hr. It counts as functional. The essentials:
as §4

A short description of series [30]: Protection index = TD50/ED50. The class given is ADME. Particulars: read-out: PI.
Series [31] deals with Mus musculus. As to the kind of experiment: Anticonvulsant activity after intraperitoneal injection into mice by using MES screen test after 0.25 hr. It counts as functional.
Series [32] can be described thus: Protection index = TD50/ED50 (MES). As to conditions: mouse, in vivo; read-out: PI.
Series [33] relates to Rattus norvegicus. As to the kind of experiment: Compound was tested for anticonvulsant activity after Oral Administration into Rats by using MES screen test after 0.25h,dose 30 mg/kg; number of rats out of four which were protected. It counts as functional. The essentials:
as §1

For series [34], the system named is Mus musculus. The experiment in a line: Compound was tested for anticonvulsant activity after intraperitoneal injection into mice by using scPTZ screen test after 0.25 hr. The class given is functional. As to conditions: ip. The essentials:
as §5

Series [35] has as its system Rattus norvegicus. As to the kind of experiment: Compound was tested for anticonvulsant activity after Oral Administration into Rats by using MES screen test after 0.25h,dose 12.5 mg/kg; number of rats out of four which were protected. It counts as functional. The essentials:
as §1

Series [36] relates to Mus musculus. As to the kind of experiment: Anticonvulsant activity after intraperitoneal injection into mice by using scPTZ screen test after 4 hr. The class given is functional.
A short description of series [37]: Compound was tested for toxicity after oral administration in rat by using neurotoxicity screen test after 2 hr. It counts as organism-based. Particulars: in vivo. Put shortly: as §3
Series [38] deals with Rattus norvegicus. The experiment in a line: Compound was tested for anticonvulsant activity after Oral Administration into rat by using MES screen test after 0.5 hr. The class given is functional. The essentials: as §4

SMILES strings stand for the structures.

A word on the TD50: it is the dose at which the toxic effect under study appears in half of the subjects. One may read the ED50 as the dose at which the effect has come halfway, by size or by number of responders. In the case of `Cc1cccc(Oc2ccc(/C=N/NC(N)=O)cc2)c1`, the Activity in series [1] was 2; in series [4], 3; in series [7], 4; in series [10] it was 4; in [11] it was “No activity”. Moreover, the Dose in series [2] is 100 mg/kg; in series [3] it was 300 mg/kg; in series [6], 30 mg/kg; in series [9], 100 mg/kg. Further, the TD50 in series [5] was above 500 mg/kg. In addition, the 50% effect level in series [8] (ED50) was put at a dose of 3.07 mg/kg. The selectivity ratio in [12] was above 163.

Take `C/C(=N/NC(N)=O)c1ccc(Sc2ccccc2)cc1`: the Activity in series [13] was 4; in series [14], 4; in series [15] it was 4; in series [17], 4; in series [18] it was “No activity”. In addition, the figures for the Dose in series [16], in series [6] and in series [9] were 300 mg/kg, 100 mg/kg and 100 mg/kg, respectively. The same compound registered an ED50 in [8] of 16.6 mg/kg.

As for `NC(=O)N/N=C/c1ccc(Oc2ccc(Br)cc2)cc1`, the Dose came out at 300 mg/kg in [2], 30 mg/kg in series [3], 30 mg/kg in series [6] and 30 mg/kg in series [9]. Also, the Activity came out at 4 in series [19]; 4 in series [20]; 4 in [21]; 1 in series [22]; 4 in [23].

Broadly, the logP is a log measure of how a compound divides between an organic and an aqueous phase. In the case of `NC(=O)N/N=C/c1ccc(Oc2ccc(Oc3ccccc3)cc2)cc1`, the Activity result in series [24] is “No activity”; in series [26] it was “No activity”; in series [20], 1; in series [27], “No activity”; in series [23], 1. The compound also came in with a logP in [25] of 1.92. In addition, the Dose in series [9] was found to be 300 mg/kg.

Take `C/C(=N/NC(N)=O)c1ccc(Oc2ccccc2)cc1`: the TD50 at 1 h in series [28] was 73.5 mg/kg. The Activity in [13], in [14], in [15], in [33] and in series [17] was 4 in each case. Also, the ED50 turned out to be 9.73 mg/kg in series [29], 9.08 mg/kg in series [31] and 43.3 mg/kg in series [34]. In addition, the Dose in [2] was found to be 100 mg/kg; in series [3] it was 100 mg/kg; in [6], 30 mg/kg; in series [9], 100 mg/kg. Further, the selectivity ratio in [30] amounted to 1.7; in series [32], 8.09.

As to `CC(=O)N/N=C/c1ccc(Oc2ccc(F)cc2)cc1`, the Activity in [1] was determined as 1; in series [35], 1; in [4], 2; in [7], 2; in series [10], 4. In addition, the Dose in series [36] worked out at 100 mg/kg; in series [16] it was 100 mg/kg; in [2] it was 100 mg/kg; in series [3] it was 100 mg/kg; in series [6], 30 mg/kg; in series [9] it was 30 mg/kg. In [25], this compound showed a logP of 1.96. For the same compound, the TD50 at 2 h in [37] was above 125 mg/kg. In addition, the ED50 in series [38] was determined as 18.7 mg/kg. The selectivity ratio in series [12] is above 6.7.
